Test results taken from ChEMBL document CHEMBL1156662, “Tetracyclic terpenoids from Dasyscyphus niveus, dasyscyphins D and E” (2008).
Activity calls are given as the source filed them. The calls are words filed in the database; no cut-off is given here.

What was measured:
[1] = system: Pyricularia oryzae; assay: Antifungal activity against Magnaporthe grisea 70-15 at 25 ug/mL after 18 hrs by conidia germination assay; format: functional; conditions: 70-15, 18 h
In short: (§1)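 M. grisea strain 70-15 conidia suspended in water at 5 × 10⁴/mL and exposed to compound. After 18 h, germination was scored microscopically against an inhibitor-free control. Conidia counted as affected were those that had not germinated or whose germ tubes were under 30% of control length.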

[2] = system: Pyricularia oryzae; assay: Antifungal activity against Magnaporthe grisea 70-15 after 18 hrs by conidia germination assay; format: functional, organism-based; in short: as §1
[3] = system: Eremothecium coryli; assay: Antifungal activity against Nematospora coylii ATTC 10647 at 50 ug/mL by disk diffusion assay; format: functional, organism-based
[4] = system: Pyricularia oryzae; assay: Antifungal activity against Magnaporthe grisea 70-15 at 20 ug/mL after 18 hrs by conidia germination assay; format: functional, organism-based; in short: as §1
[5] = system: Paecilomyces variotii; assay: Antifungal activity against Paecilomyces variotii DSM 1961 at 50 ug/mL by disk diffusion assay; format: functional, organism-based
[6] = system: Penicillium chrysogenum; assay: Antifungal activity against Penicillium chrysogenum DSM 848 at 50 ug/mL by disk diffusion assay; format: functional, organism-based
[7] = system: HeLa; assay: Cytotoxic activity against human HeLa S3 cells up to 50 ug/mL; format: functional, cell-based
In short: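 HeLa S3 human cervix carcinoma cells were grown in DMEM with penicillin G (65 µg/mL) and streptomycin sulfate (100 µg/mL). Cells at 10⁵/mL were exposed to compound in microtiter wells at 37 °C in humidified 5% CO2. Viable cells were counted by microscopy at 24 and 48 h.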

[8] = system: Rhizomucor miehei; assay: Antifungal activity against Rhizomucor miehei Tu 284 at 50 ug/mL by disk diffusion assay; format: functional, organism-based

Cc1ccc2c(c1O)[C@@]1(C)CC[C@@H]3[C@](C)(CCC[C@]3(C)O)[C@H]1C2 [DASYSCYPHIN E]
inhibition at 25 µg/mL [1]: 100%

COCc1cc(O)c2c(c1O)[C@@]1(C)CC[C@H]3C(C)(C)CCC[C@]3(C)[C@H]1C2
Activity [2]: Active

CC(O)(CC(=O)O)CC(=O)OCC1=C[C@@]2(O)[C@H](C[C@@H]3[C@@]4(C)CCCC(C)(C)[C@@H]4CC[C@@]32C)C(=O)C1=O (some centres undefined)
Activity [2]: Active

Cc1ccc2c(c1O)[C@@]1(C)CC[C@H]3C(C)(C)[C@@H](O)CC[C@]3(C)[C@H]1C2
Activity [3]: inactive | Activity [4]: Active | Activity [5]: inactive | Activity [6]: inactive | Activity [7]: inactive | Activity [8]: inactive
